Laboratory results taken from the M2OR odorant receptor database.

Experiments:
Details in all cases: stereoisomer not certain
UniProt Q8VG27 = biological target: T1, UniProt Q8VG27
T1 sequence (whole entry): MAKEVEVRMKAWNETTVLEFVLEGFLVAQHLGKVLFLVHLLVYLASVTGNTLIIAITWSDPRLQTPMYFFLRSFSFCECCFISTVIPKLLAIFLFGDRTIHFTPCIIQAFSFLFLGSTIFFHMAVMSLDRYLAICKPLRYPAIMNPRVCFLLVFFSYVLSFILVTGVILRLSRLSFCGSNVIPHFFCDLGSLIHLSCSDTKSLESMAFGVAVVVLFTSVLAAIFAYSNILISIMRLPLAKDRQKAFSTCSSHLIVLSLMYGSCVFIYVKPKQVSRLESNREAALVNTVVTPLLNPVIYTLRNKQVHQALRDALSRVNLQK
Outline: (§1)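 Each entry records the cell line, G-protein, co-transfected protein and tags used. Methods varied with the source, often transient luciferase assays in mammalian cell lines. A receptor–molecule pair is called responsive (active) if the original authors judged its signal statistically different from baseline and non-responsive (inactive) otherwise.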

UniProt Q8VG53 = biological target: T2, UniProt Q8VG53
T2 sequence (whole entry): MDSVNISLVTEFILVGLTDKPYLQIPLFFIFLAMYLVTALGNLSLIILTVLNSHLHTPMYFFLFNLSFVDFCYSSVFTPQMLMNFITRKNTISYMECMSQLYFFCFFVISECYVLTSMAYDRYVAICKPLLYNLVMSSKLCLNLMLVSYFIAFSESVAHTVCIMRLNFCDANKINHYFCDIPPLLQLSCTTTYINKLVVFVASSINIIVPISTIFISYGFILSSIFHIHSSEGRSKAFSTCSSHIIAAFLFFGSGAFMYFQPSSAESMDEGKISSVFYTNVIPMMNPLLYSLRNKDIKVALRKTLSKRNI
Outline: as §1

UniProt Q8VG64 = biological target: T3, UniProt Q8VG64
T3 sequence (whole entry): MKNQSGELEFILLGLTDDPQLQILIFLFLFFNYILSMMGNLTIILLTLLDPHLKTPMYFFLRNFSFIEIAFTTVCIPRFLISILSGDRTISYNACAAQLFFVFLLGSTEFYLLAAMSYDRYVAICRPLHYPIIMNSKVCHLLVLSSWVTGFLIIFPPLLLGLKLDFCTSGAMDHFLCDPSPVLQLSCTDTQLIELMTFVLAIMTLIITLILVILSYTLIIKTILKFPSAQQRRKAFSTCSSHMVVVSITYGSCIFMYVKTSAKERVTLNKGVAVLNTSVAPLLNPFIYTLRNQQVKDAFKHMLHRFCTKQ
Outline: as §1

UniProt Q8VGB9 = biological target: T4, UniProt Q8VGB9
T4 sequence (whole entry): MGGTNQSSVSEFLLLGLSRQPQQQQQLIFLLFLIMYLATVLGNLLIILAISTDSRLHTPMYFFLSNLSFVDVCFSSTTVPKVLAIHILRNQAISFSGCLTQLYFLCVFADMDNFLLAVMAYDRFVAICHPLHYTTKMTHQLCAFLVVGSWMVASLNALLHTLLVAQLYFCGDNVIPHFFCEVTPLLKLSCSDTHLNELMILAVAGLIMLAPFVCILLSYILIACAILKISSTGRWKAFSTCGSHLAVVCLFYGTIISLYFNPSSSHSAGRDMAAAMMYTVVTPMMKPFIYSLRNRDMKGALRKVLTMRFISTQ
Outline: as §1

UniProt Q8VGC6 = biological target: T5, UniProt Q8VGC6
T5 sequence (whole entry): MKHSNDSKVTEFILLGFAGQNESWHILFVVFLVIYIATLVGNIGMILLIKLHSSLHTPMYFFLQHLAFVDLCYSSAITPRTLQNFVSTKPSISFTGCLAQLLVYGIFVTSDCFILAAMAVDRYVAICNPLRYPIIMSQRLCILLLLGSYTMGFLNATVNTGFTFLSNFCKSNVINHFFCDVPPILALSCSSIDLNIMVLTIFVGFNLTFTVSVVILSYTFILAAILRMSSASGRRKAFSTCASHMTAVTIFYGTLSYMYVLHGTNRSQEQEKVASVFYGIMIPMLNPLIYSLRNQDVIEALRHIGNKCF
Outline: as §1

UniProt Q8VGJ3 = biological target: T6, UniProt Q8VGJ3
T6 sequence (whole entry): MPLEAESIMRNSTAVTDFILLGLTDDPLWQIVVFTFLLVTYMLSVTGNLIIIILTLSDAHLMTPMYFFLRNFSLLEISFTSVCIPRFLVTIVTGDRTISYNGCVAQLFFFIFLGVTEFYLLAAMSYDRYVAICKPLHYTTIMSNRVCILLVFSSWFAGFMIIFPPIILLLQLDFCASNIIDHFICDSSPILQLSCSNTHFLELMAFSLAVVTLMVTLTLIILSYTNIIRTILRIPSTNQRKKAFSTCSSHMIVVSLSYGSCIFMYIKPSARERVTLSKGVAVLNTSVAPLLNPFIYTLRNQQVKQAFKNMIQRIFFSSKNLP
Outline: as §1

UniProt Q8VGL0 = biological target: T7, UniProt Q8VGL0
T7 sequence (whole entry): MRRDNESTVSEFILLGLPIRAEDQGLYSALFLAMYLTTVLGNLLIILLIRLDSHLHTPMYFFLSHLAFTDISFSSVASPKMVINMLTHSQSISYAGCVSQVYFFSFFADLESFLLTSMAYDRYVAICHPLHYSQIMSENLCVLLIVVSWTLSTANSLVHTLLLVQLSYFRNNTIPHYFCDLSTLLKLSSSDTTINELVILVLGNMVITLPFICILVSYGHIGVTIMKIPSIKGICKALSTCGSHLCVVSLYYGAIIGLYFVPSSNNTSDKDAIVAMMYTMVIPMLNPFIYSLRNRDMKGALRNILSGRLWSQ
Outline: as §1

UniProt Q8VG74 = biological target: UniProt Q8VG74
Chain of UniProt Q8VG74 (Q8VG74 as listed by the source): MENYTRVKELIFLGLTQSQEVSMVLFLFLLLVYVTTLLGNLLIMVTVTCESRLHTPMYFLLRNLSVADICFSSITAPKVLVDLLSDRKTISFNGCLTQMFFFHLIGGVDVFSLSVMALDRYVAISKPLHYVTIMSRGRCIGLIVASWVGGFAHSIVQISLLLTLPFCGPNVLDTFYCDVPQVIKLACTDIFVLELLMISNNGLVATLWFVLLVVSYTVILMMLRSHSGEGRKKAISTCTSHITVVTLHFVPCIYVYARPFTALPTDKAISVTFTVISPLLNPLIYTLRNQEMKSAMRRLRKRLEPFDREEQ
Outline: as §1

UniProt Q8VGA9 = biological target: UniProt Q8VGA9
Chain of UniProt Q8VGA9 (Q8VGA9 as listed by the source): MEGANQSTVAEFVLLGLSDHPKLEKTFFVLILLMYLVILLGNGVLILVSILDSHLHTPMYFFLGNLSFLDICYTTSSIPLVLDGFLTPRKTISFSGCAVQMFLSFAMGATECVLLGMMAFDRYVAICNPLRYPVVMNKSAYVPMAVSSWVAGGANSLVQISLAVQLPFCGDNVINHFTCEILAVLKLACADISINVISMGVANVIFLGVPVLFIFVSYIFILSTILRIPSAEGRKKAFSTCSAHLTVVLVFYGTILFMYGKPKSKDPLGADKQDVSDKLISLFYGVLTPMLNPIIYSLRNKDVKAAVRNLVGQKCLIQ
Outline: as §1

UniProt Q8VG28 = biological target: UniProt Q8VG28
Chain of UniProt Q8VG28 (Q8VG28 as listed by the source): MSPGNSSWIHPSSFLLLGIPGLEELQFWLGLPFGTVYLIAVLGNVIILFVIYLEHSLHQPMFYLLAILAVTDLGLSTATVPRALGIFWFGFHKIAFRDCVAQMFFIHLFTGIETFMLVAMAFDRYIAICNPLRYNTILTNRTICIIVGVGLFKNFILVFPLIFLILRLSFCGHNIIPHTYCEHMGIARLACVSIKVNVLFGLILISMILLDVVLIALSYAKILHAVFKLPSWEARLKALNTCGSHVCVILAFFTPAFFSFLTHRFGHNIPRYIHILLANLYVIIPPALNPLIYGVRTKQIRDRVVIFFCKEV
Outline: as §1

UniProt Q8VG49 = biological target: T8, UniProt Q8VG49
T8 sequence (whole entry): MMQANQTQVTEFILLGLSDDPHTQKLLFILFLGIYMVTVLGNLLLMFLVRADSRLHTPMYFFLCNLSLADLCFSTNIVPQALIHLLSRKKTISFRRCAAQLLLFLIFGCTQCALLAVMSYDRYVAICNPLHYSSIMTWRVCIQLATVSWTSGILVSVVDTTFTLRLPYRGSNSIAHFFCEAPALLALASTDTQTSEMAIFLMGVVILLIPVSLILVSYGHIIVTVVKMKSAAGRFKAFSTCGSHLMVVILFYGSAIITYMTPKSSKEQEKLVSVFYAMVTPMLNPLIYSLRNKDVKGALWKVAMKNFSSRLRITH
Outline: as §1

UniProt Q8VG77 = biological target: T9, UniProt Q8VG77
T9 sequence (whole entry): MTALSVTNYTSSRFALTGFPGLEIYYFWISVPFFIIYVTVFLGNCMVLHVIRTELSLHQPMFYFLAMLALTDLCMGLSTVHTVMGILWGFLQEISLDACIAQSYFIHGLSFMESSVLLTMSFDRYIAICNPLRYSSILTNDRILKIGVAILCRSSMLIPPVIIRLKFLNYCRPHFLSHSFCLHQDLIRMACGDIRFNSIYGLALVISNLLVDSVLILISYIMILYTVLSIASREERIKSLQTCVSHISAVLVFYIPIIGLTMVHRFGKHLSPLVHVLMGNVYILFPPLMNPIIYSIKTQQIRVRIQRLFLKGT
Outline: as §1

UniProt Q8VG96 = biological target: T10, UniProt Q8VG96
T10 sequence (whole entry): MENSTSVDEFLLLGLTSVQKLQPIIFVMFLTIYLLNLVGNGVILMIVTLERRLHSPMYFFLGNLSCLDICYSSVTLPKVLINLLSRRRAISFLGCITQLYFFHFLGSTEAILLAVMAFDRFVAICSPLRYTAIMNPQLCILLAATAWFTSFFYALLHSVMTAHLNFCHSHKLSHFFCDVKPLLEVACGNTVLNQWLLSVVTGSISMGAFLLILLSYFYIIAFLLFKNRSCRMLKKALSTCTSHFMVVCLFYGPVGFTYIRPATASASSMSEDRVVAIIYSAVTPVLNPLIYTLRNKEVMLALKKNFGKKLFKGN
Outline: as §1

UniProt Q8VGD7 = biological target: T11, UniProt Q8VGD7
T11 sequence (whole entry): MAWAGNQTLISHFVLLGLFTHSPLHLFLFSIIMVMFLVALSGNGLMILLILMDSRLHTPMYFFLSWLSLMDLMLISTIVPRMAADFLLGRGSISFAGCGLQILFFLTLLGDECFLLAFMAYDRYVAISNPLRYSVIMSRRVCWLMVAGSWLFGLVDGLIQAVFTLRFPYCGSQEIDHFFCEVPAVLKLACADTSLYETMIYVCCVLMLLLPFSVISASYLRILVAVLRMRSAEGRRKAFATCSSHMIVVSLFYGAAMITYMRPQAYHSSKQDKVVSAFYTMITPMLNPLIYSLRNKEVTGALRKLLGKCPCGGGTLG
Outline: as §1

UniProt Q8VGH1 = biological target: T12, UniProt Q8VGH1
T12 sequence (whole entry): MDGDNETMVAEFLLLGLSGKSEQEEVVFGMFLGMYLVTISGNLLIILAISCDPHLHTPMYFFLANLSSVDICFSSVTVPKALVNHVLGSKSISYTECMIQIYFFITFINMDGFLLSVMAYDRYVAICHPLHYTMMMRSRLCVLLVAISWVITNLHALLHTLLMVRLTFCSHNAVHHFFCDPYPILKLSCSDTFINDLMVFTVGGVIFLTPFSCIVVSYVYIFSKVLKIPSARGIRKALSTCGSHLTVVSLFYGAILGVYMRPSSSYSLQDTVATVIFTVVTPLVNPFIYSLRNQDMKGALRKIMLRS
Outline: as §1

UniProt Q8VGJ1 = biological target: T13, UniProt Q8VGJ1
T13 sequence (whole entry): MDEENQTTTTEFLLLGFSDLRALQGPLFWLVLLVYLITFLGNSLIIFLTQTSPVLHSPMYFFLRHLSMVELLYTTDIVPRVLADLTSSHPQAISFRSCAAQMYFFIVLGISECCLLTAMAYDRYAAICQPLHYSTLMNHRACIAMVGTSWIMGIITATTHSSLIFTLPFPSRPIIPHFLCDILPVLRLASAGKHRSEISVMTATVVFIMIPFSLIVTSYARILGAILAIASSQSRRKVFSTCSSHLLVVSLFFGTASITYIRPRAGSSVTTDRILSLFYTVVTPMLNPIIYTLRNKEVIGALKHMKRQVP
Outline: as §1

UniProt Q8VGJ5 = biological target: T14, UniProt Q8VGJ5
T14 sequence (whole entry): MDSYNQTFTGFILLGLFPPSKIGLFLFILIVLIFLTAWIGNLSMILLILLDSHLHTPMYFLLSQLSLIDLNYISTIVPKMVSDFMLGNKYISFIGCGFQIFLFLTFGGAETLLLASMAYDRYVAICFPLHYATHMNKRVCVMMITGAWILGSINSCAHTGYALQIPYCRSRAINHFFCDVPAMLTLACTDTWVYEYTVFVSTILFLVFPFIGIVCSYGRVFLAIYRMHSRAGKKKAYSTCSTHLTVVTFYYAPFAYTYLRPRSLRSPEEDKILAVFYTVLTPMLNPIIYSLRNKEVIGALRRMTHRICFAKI
Outline: as §1

UniProt Q8VGL7 = biological target: T15, UniProt Q8VGL7
T15 sequence (whole entry): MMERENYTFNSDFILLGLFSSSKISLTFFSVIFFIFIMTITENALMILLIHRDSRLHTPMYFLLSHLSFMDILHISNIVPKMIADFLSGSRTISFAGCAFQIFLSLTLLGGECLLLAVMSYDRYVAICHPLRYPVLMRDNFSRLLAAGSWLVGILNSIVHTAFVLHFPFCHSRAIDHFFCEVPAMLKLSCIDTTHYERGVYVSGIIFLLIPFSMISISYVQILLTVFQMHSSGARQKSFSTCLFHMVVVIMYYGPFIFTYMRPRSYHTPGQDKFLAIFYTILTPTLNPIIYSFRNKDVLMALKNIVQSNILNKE
Outline: as §1

Measured: odorant receptor agonist call

COc1nccnc1C(C)C
inactive: UniProt Q8VG27 | UniProt Q8VG53 | UniProt Q8VG64 | UniProt Q8VGB9 | UniProt Q8VGC6 | UniProt Q8VGJ3 | UniProt Q8VGL0

CC1CCCCCCCCCCCCC(=O)C1 (configuration not stated)
inactive: UniProt Q8VG74 | UniProt Q8VGA9

O=C(O)CCCBr
inactive: UniProt Q8VG28

CCCCOC
inactive: UniProt Q8VGC6

CCC=CCCC=CC=O
inactive: UniProt Q8VG27 | UniProt Q8VG53 | UniProt Q8VG64 | UniProt Q8VGB9 | UniProt Q8VGC6 | UniProt Q8VGJ3 | UniProt Q8VGL0

CCC(=O)OC(C)(C)C
inactive: UniProt Q8VGC6

CCC(C(=O)O)c1ccccc1 (configuration not stated)
inactive: UniProt Q8VG49 | UniProt Q8VG77 | UniProt Q8VG96 | UniProt Q8VGC6 | UniProt Q8VGD7 | UniProt Q8VGH1 | UniProt Q8VGJ1 | UniProt Q8VGJ5 | UniProt Q8VGL0 | UniProt Q8VGL7

CCCCCCC(=O)[O-].[H+]
not listed: UniProt Q8VG27 | UniProt Q8VG53 | UniProt Q8VG64 | UniProt Q8VGB9 | UniProt Q8VGJ3 | UniProt Q8VG74 | UniProt Q8VGA9
inactive: all other assays above

O=C(O)CCCCCC(=O)O
inactive: UniProt Q8VG28

CCCCOC(=O)CCC
inactive: UniProt Q8VG28 | UniProt Q8VGC6

CCC(=O)OC
inactive: UniProt Q8VGC6

OCc1ccccc1
inactive: UniProt Q8VGC6

CCCC(C)=O
not listed: UniProt Q8VG27 | UniProt Q8VG53 | UniProt Q8VG64 | UniProt Q8VGB9 | UniProt Q8VGJ3 | UniProt Q8VG74 | UniProt Q8VGA9
inactive: all other assays above

O=C(Cl)CCCCCCCC(=O)Cl
inactive: UniProt Q8VGC6

CCCCCCC(=O)OCCCC
inactive: UniProt Q8VG27 | UniProt Q8VG53 | UniProt Q8VG64 | UniProt Q8VGB9 | UniProt Q8VGC6 | UniProt Q8VGJ3 | UniProt Q8VGL0

O=C(O)CCCCBr
inactive: UniProt Q8VG28

CCCCCO
not listed: UniProt Q8VG27 | UniProt Q8VG53 | UniProt Q8VG64 | UniProt Q8VGB9 | UniProt Q8VGJ3 | UniProt Q8VG74 | UniProt Q8VGA9
inactive: all other assays above

C=CCCCCCC
inactive: UniProt Q8VGC6
